From ChEMBL document CHEMBL4038284, “Synthesis of novel quinoline-based 4,5-dihydro-1H-pyrazoles as potential anticancer, antifungal, antibacterial and antiprotozoal agents” (Eur J Med Chem, 2017)
≈ marks a conversion by molar mass, not a printed value.

Assays:
Staphylococcus aureus [1] = assay: Antibacterial activity against vancomycin-intermediate Staphylococcus aureus after 24 hrs by resazurin dye based microdilution assay; format: functional
Summary of the method: (§1)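 MIC taken as the lowest concentration giving visible inhibition and/or by resazurin (1 mg/mL). Gentamicin was the control. Run in duplicate, repeated at least three times.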

Trypanosoma cruzi = assay: Antitrypanosomal activity against Trypanosoma cruzi Tulahuen intracellular amastigote harboring LacZ infected in human U937 cells after 72 hrs by CPRG/Nonidet reagent based spectrophotometric method; format: functional, cell-based; conditions: U-937, 72 h
Summary of the method: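 U-937 cells at 2.5 × 10^5 cells/mL in RPMI-1640 with 10% serum and 0.1 µg/mL PMA were infected with β-galactosidase-transfected Tulahuen epimastigotes at 5 parasites per cell. Infected cells were exposed to 50, 12.5, 3.125 and 0.78 µg/mL for 72 h. CPRG (100 uM) and 0.1% Nonidet P-40 were added for 3 h, read at 570 nm. EC50 by Probit. Triplicate, at least two experiments; benznidazole as reference.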

Staphylococcus aureus [2] = assay: Antibacterial activity against methicillin-resistant Staphylococcus aureus ATCC 43300 after 24 hrs by resazurin dye based microdilution assay; format: functional; conditions: ATCC 43300, 24 h
Summary of the method: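 Broth microdilution in Mueller Hinton broth, inoculum 5 × 10^5 – 8 × 10^5. Compound stocks diluted in MHB with 5% DMSO and 0.1% Tween 80. Incubation 24 h at 35-37 °C. MIC is the lowest concentration with visible growth inhibition and/or by resazurin (1 mg/mL) read-out. Gentamicin as control. Run in duplicate, replicated at least three times.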

Cryptococcus neoformans [3] = assay: Growth inhibition of Cryptococcus neoformans ATCC 32264 at 31.25 ug/ml incubated for 48 hrs under dark condition by broth microdilution method relative to control; format: functional; conditions: ATCC 32264, 48 h, read-out: GI
Summary of the method: (§2)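 CLSI M27-A3 broth microdilution in RPMI-1640, DMSO ≤1%. Inoculum 1-5 × 10^3 CFU/mL. Incubated 48 h at 30 °C, dark. % inhibition = 100 − (OD405 test − sterility control)/(OD405 growth control − sterility control), with growth and sterility control wells. Triplicate.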

Candida albicans [4] = assay: Growth inhibition of Candida albicans ATCC 10231 at 3.4 ug/ml incubated for 48 hrs under dark condition by broth microdilution method relative to control; format: functional; conditions: ATCC 10231, 48 h, read-out: GI
Cryptococcus neoformans [5] = assay: Growth inhibition of Cryptococcus neoformans ATCC 32264 at 15.62 ug/ml incubated for 48 hrs under dark condition by broth microdilution method relative to control; format: functional; conditions: ATCC 32264, 48 h, read-out: GI; summary of the method: as §2
Cryptococcus neoformans [6] = assay: Growth inhibition of Cryptococcus neoformans ATCC 32264 at 7.8 ug/ml incubated for 48 hrs under dark condition by broth microdilution method relative to control; format: functional; conditions: ATCC 32264, 48 h, read-out: GI; summary of the method: as §2
Cryptococcus neoformans [7] = assay: Growth inhibition of Cryptococcus neoformans ATCC 32264 at 250 ug/ml incubated for 48 hrs under dark condition by broth microdilution method relative to control; format: functional; conditions: ATCC 32264, 48 h, read-out: GI; summary of the method: as §2
Candida albicans [8] = assay: Growth inhibition of Candida albicans ATCC 10231 at 250 ug/ml incubated for 48 hrs under dark condition by broth microdilution method relative to control; format: functional; conditions: ATCC 10231, 48 h, read-out: GI; summary of the method: as §2
Leishmania panamensis = assay: Antileshmanial activity against EpiR/GFP fused Leishmania panamensis MHOM/CO/87/UA140 intracellular amastigotes infected in human […] cells after 72 hrs by flow cytometric method; format: functional, cell-based; conditions: MHOM/CO/87/UA140, 72 h
Summary of the method: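 PMA-treated U-937 cells (3 × 10^5 cells/mL) infected with stationary-phase GFP L. panamensis promastigotes (15:1), 3 h at 34 °C, then washed. After 24 h, compounds added at 50, 12.5, 3.125 and 0.78 µg/mL for 72 h at 37 °C. EC50 by Probit; triplicate, two experiments.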

Candida albicans [9] = assay: Growth inhibition of Candida albicans ATCC 10231 at 62.5 ug/ml incubated for 48 hrs under dark condition by broth microdilution method relative to control; format: functional; conditions: ATCC 10231, 48 h, read-out: GI; summary of the method: as §2
Staphylococcus aureus [10] = assay: Antibacterial activity against methicillin-sensitive Staphylococcus aureus ATCC 25923 after 24 hrs by resazurin dye based microdilution assay; format: functional; conditions: ATCC 25923, 24 h; summary of the method: as §1
Pseudomonas aeruginosa = assay: Antibacterial activity against Pseudomonas aeruginosa ATCC 27853 after 24 hrs by resazurin dye based microdilution assay; format: functional; conditions: ATCC 27853, 24 h; summary of the method: as §1
Candida albicans [11] = assay: Growth inhibition of Candida albicans ATCC 10231 at 125 ug/ml incubated for 48 hrs under dark condition by broth microdilution method relative to control; format: functional; conditions: ATCC 10231, 48 h, read-out: GI; summary of the method: as §2
Candida albicans [12] = assay: Antifungal activity against Candida albicans ATCC 10231 incubated for 48 hrs under dark condition by broth microdilution method; format: functional; conditions: ATCC 10231, 48 h
Summary of the method: (§3)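 CLSI M27-A3 broth microdilution in RPMI-1640, DMSO ≤1%, compounds at 250-0.98 µg/mL final. Inoculum 1-5 × 10^3 CFU/mL. Incubated 48 h at 30 °C in a moist dark chamber, read at OD405. MIC80 and MIC50 taken from % inhibition dose-response curves (mean ± SEM, triplicate). Amphotericin B was the positive control.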

Candida albicans [13] = assay: Growth inhibition of Candida albicans ATCC 10231 at 15.62 ug/ml incubated for 48 hrs under dark condition by broth microdilution method relative to control; format: functional; conditions: ATCC 10231, 48 h, read-out: GI; summary of the method: as §2
Neisseria gonorrhoeae = assay: Antibacterial activity against beta lactamase positive Neisseria gonorrhoeae ATCC 31426 by oxidase test; format: functional
Summary of the method: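 Agar dilution MIC on GC agar with 1% isovitalex containing increasing compound concentrations. Plates inoculated with about 1×10^4 CFU (5 µL). MIC is the lowest concentration that inhibited growth, with growth confirmed by oxidase test. Run in duplicate, repeated at least three times.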

Klebsiella pneumoniae [14] = assay: Antibacterial activity against carbapenemase positive Klebsiella pneumoniae BAA 1705 after 24 hrs by resazurin dye based microdilution assay; format: functional; conditions: BAA 1705, 24 h; summary of the method: as §1
Escherichia coli = assay: Antibacterial activity against Escherichia coli ATCC 25922 after 24 hrs by resazurin dye based microdilution assay; format: functional; conditions: ATCC 25922, 24 h; summary of the method: as §1
Klebsiella pneumoniae [15] = assay: Antibacterial activity against ESBL positive Klebsiella pneumoniae ATCC 700603 after 24 hrs by resazurin dye based microdilution assay; format: functional; conditions: Klebsiella pneumoniae, 700603, 24 h; summary of the method: as §1
Cryptococcus neoformans [16] = assay: Antifungal activity against Cryptococcus neoformans ATCC 32264 incubated for 48 hrs under dark condition by broth microdilution method; format: functional; conditions: ATCC 32264, 48 h; summary of the method: as §3
Candida albicans [17] = assay: Growth inhibition of Candida albicans ATCC 10231 at 7.8 ug/ml incubated for 48 hrs under dark condition by broth microdilution method relative to control; format: functional; conditions: ATCC 10231, 48 h, read-out: GI; summary of the method: as §2
Cryptococcus neoformans [18] = assay: Growth inhibition of Cryptococcus neoformans ATCC 32264 at 3.4 ug/ml incubated for 48 hrs under dark condition by broth microdilution method relative to control; format: functional; conditions: ATCC 32264, 48 h, read-out: GI
Plasmodium falciparum = assay: Antiplasmodial activity against chloroquine-sensitive Plasmodium falciparum 3D7 assessed as reduction in parasitic LDH activity after 48 hrs by Malstat reagent based […] method; format: functional; conditions: 3D7, 48 h
Summary of the method: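 Unsynchronized P. falciparum 3D7 at 0.5% parasitemia and 1% hematocrit in RPMI with 3% Albumax II. Exposed to 100, 25, 6.25 and 1.56 µg/mL for 48 h at 37 °C under 90% N2/5% CO2/5% O2. After three freeze-thaw cycles, LDH measured with Malstat and NBT/PES, 1 h in the dark, read at 650 nm. IC50 by Probit; triplicate, ≥2 experiments.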

Cryptococcus neoformans [19] = assay: Growth inhibition of Cryptococcus neoformans ATCC 32264 at 125 ug/ml incubated for 48 hrs under dark condition by broth microdilution method relative to control; format: functional; conditions: ATCC 32264, 48 h, read-out: GI; summary of the method: as §2
U-937 = assay: Cytotoxicity against human U937 cells after 72 hrs by MTT assay; format: cell-based; conditions: u-937, 72 h
Summary of the method: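 Exponentially growing U-937 at 1 × 10^5 cells/mL in RPMI-1640 with 10% FBS were exposed to 200, 50, 12.5 and 3.125 µg/mL for 72 h at 37 °C, 5% CO2. MTT for 3 h, stopped with isopropanol/SDS, formazan read at 570 nm, blank-corrected. LC50 by Probit from % viability against untreated cells. Triplicate, at least two independent experiments.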

Cryptococcus neoformans [20] = assay: Growth inhibition of Cryptococcus neoformans ATCC 32264 at 62.5 ug/ml incubated for 48 hrs under dark condition by broth microdilution method relative to control; format: functional; conditions: ATCC 32264, 48 h, read-out: GI; summary of the method: as §2
Candida albicans [21] = assay: Growth inhibition of Candida albicans ATCC 10231 at 31.25 ug/ml incubated for 48 hrs under dark condition by broth microdilution method relative to control; format: functional; conditions: ATCC 10231, 48 h, read-out: GI; summary of the method: as §2

SMILES	MIC (Staphylococcus aureus [1]) [µg/mL]	EC50 (Trypanosoma cruzi) [µg/mL]	MIC (Staphylococcus aureus [2]) [µg/mL]	inhibition of growth at 31.25 µg/mL (Cryptococcus neoformans [3]) [%]	inhibition of growth at 3.4 µg/mL (Candida albicans [4]) [%]	inhibition of growth at 15.62 µg/mL (Cryptococcus neoformans [5]) [%]	inhibition of growth at 7.8 µg/mL (Cryptococcus neoformans [6]) [%]	inhibition of growth at 250 µg/mL (Cryptococcus neoformans [7]) [%]	inhibition of growth at 250 µg/mL (Candida albicans [8]) [%]	EC50 (Leishmania panamensis) [µg/mL]	inhibition of growth at 62.5 µg/mL (Candida albicans [9]) [%]	MIC (Staphylococcus aureus [10]) [µg/mL]	MIC (Pseudomonas aeruginosa) [µg/mL]	inhibition of growth at 125 µg/mL (Candida albicans [11]) [%]	MIC50 (Candida albicans [12]) [µg/mL]	MIC80 (Candida albicans [12]) [µg/mL]	inhibition of growth at 15.62 µg/mL (Candida albicans [13]) [%]	MIC (Neisseria gonorrhoeae) [µg/mL]	MIC (Klebsiella pneumoniae [14]) [µg/mL]	MIC (Escherichia coli) [µg/mL]	also measured
COc1ccc(C2=NN(C(C)=O)C(c3cccc(Nc4ccnc5cc(Cl)ccc45)c3)C2)cc1 (stereo not given)	> 1000	3.44 (≈ 7.3 µM)	> 1000	20.2	6.14	13.9	7.99	72.2	37.5	2.98 (≈ 6.33 µM)	20.4	> 1000	> 1000	33.4	≥ 250	≥ 250	14.2	> 1000	> 1000	> 1000	MIC (Klebsiella pneumoniae [15]): > 1000 µg/mL; MIC50 (Cryptococcus neoformans [16]): 250 µg/mL (≈ 531 µM); MIC80 (Cryptococcus neoformans [16]): ≥ 250 µg/mL; inhibition of growth at 7.8 µg/mL (Candida albicans [17]): 7.64%; inhibition of growth at 3.4 µg/mL (Cryptococcus neoformans [18]): 4.82%; EC50 (Plasmodium falciparum): 13.8 µg/mL (≈ 29.3 µM); inhibition of growth at 125 µg/mL (Cryptococcus neoformans [19]): 45%; LC50 (U-937): 4.9 µg/mL (≈ 10.4 µM); inhibition of growth at 62.5 µg/mL (Cryptococcus neoformans [20]): 22.4%; inhibition of growth at 31.25 µg/mL (Candida albicans [21]): 16.9%
CC(=O)N1N=C(c2ccc(Br)cc2)CC1c1cccc(Nc2ccnc3cc(Cl)ccc23)c1 (stereo not given)	> 1000	3.7 (≈ 7.12 µM)	> 1000	19.6	13.7	18.3	16.9	71.2	29.9	3.66 (≈ 7.04 µM)	19.1	> 1000	> 1000	27.9	≥ 250	≥ 250	15	> 1000	> 1000	> 1000	MIC (Klebsiella pneumoniae [15]): > 1000 µg/mL; MIC50 (Cryptococcus neoformans [16]): 250 µg/mL (≈ 481 µM); MIC80 (Cryptococcus neoformans [16]): ≥ 250 µg/mL; inhibition of growth at 7.8 µg/mL (Candida albicans [17]): 13.9%; inhibition of growth at 3.4 µg/mL (Cryptococcus neoformans [18]): 15.4%; EC50 (Plasmodium falciparum): 50.1 µg/mL (≈ 96.3 µM); inhibition of growth at 125 µg/mL (Cryptococcus neoformans [19]): 48.4%; LC50 (U-937): 10.2 µg/mL (≈ 19.6 µM); inhibition of growth at 62.5 µg/mL (Cryptococcus neoformans [20]): 23.6%; inhibition of growth at 31.25 µg/mL (Candida albicans [21]): 15.7%
